Measured values as given in article PMC2745822 (The Journal of pharmacology and experimental therapeutics, 2008).
Where a chain is given by its changes, count along the chain named.

What was measured:
M1 = target: T1, M1 (Homo sapiens, UniProt P11229); test: Millipore GPCR Profiler functional screen, M1; type: cell-based; conditions: full agonist CRC
T1 sequence (P11229 1-460): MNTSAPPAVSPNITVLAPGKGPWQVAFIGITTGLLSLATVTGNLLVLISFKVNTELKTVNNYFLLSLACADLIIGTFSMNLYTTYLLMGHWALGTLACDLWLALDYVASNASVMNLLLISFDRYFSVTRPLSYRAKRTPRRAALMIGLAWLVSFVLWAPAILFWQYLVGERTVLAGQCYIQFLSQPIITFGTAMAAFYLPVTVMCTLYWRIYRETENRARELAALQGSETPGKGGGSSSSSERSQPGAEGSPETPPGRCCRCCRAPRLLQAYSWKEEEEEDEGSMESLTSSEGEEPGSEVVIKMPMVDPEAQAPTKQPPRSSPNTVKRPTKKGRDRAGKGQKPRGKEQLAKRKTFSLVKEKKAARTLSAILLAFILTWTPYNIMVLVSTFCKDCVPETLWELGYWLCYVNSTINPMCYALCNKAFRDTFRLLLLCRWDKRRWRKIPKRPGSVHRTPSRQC

M5 mAChR = target: T2, M5 mAChR (Homo sapiens, UniProt P08912); test: Calcium mobilization selectivity assay, CHO K1 cells expressing M5; type: cell-based; conditions: 30 µM compound
T2 sequence (P08912 1-532): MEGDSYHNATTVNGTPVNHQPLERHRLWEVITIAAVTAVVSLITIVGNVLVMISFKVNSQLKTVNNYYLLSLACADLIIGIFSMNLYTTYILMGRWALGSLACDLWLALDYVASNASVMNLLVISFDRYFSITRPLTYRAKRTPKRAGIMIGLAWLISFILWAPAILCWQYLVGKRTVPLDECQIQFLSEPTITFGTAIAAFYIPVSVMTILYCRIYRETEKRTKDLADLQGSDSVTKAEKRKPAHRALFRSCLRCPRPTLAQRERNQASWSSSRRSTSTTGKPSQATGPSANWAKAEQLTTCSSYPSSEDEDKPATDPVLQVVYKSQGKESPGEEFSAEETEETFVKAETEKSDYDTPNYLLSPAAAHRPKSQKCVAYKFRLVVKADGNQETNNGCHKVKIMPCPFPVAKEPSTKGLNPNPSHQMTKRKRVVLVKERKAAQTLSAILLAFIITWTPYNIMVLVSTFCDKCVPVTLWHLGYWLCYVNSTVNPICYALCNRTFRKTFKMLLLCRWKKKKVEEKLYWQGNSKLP
Method in brief: (§1)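 CHO K1 cells stably expressing rat M1 or human M3 or M5, coupled through endogenous Gq. Seeded 50,000 cells/well and held overnight in antibiotic-free medium at 37°C/5% CO2. Loaded with 2 µM Fluo-4 AM for 45 min at 37°C in HBSS/20 mM HEPES/2.5 mM probenecid, pH 7.4. […] Three independent experiments.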

GABAA receptors = test: MDS Pharma LeadProfiling Screen, flunitrazepam binding; conditions: 10 µM
[1] = target: T3, human M4 muscarinic receptor (Homo sapiens, UniProt P08173)
T3 sequence (P08173 1-479): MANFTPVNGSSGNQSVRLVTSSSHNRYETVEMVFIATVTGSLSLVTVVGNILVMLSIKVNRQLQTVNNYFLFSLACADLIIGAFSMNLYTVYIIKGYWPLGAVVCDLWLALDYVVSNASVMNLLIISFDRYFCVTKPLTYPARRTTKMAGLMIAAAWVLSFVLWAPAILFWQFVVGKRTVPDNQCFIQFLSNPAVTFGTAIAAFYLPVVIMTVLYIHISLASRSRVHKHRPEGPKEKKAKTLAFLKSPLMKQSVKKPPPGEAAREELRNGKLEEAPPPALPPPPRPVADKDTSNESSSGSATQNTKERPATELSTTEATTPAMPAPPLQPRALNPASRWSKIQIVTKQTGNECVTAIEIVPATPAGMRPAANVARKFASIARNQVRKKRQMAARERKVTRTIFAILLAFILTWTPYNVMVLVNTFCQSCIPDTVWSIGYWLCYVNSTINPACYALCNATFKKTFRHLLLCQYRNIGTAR

panel of 16 GPCRs = test: Millipore GPCR Profiler functional panel; type: cell-based
Method in brief: (§2)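 Outsourced functional screening paradigm covering 16 GPCRs, chosen as family A subtypes among the closest relatives of mAChRs. Test compound was assessed for agonist, antagonist and allosteric potentiator activity by its effect on full concentration-response curves of each receptor's agonist.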

log P = type: physicochemical
serotonin 2B receptor = serotonin 2B receptor (Homo sapiens, UniProt P41595); test: Millipore GPCR Profiler functional screen, serotonin 2B receptor; type: cell-based; conditions: full agonist CRC
Method in brief: as §2

[2] = Formulation into homogeneous dosing solution; type: physicochemical; conditions: vehicles acceptable for in vivo studies
Method in brief: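 Test compound was jet-milled to uniform nanoparticles before vehicle formulation. It was then dissolved at 56.6 mg/ml in 10% Tween 80 in double-deionized water, with pH adjusted to about 7.0 using 1 N NaOH. The mixture was sonicated until a uniform homogeneous solution formed, for intraperitoneal dosing.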

M1 mAChR = target: T4, M1 mAChR (Rattus norvegicus, UniProt P08482); test: Calcium mobilization selectivity assay, CHO K1 cells expressing M1; type: cell-based; conditions: 30 µM compound
T4 sequence (P08482 1-460): T1 sequence (P11229 1-460) with A5V, T254S, P309S, R320K, A337G, I413V
Method in brief: as §1

M3 mAChR = M3 mAChR (Homo sapiens, UniProt P20309); test: Calcium mobilization selectivity assay, CHO K1 cells expressing M3; type: cell-based; conditions: 30 µM compound
Method in brief: as §1

Sequence of serotonin 2B receptor (P41595 whole entry): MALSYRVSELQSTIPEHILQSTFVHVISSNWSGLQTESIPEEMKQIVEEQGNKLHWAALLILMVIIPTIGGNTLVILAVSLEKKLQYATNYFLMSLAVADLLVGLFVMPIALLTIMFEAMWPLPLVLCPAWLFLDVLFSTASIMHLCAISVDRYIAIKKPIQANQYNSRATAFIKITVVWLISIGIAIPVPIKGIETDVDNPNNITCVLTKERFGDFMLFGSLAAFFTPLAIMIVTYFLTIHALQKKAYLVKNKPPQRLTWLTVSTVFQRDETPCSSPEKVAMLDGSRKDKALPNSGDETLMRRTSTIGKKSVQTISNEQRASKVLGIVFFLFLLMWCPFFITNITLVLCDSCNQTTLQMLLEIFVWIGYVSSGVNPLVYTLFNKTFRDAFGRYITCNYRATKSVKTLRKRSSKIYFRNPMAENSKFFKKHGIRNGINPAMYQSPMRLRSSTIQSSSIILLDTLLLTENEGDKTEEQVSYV
Sequence of M3 mAChR (P20309 whole entry): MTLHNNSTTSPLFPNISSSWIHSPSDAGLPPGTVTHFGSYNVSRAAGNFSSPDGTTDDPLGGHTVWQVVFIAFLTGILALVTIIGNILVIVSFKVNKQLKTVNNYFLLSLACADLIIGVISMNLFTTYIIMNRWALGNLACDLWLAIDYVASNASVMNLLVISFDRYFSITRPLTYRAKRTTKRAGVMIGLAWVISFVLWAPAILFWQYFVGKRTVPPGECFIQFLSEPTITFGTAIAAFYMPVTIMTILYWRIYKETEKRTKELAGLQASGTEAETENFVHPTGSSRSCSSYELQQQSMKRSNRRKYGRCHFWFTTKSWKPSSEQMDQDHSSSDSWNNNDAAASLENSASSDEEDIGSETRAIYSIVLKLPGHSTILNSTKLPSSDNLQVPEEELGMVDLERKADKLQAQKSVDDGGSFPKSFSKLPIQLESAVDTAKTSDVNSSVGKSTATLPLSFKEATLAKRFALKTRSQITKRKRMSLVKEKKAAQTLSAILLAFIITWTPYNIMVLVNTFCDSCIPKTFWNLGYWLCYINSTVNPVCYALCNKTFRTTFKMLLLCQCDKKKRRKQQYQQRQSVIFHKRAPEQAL

Cc1cc(C)c2c(N)c(C(=O)NCc3ccc4c(c3)OCO4)sc2n1 [VU0152099, 3-amino-N-(benzo[d][1,3]dioxol-5-ylmethyl)-4,6-dimethylthieno[2,3-b]pyridine carboxamide]
potentiator activity at M1 (M1): had no potentiator activity at M1
shift in the ACh CRC at M5 (M5 mAChR): No shift in the ACh CRC was observed
displacement of flunitrazepam binding (GABAA receptors): 51%
leftward shift in the ACh CRC ([1]; 10 µM compound): ≈ 30 fold
maximal response to ACh ([1]; in presence of compound): approximately 130%
agonist activity, compound alone (panel of 16 GPCRs; data not shown): no agonist activity at any receptor studied
allosteric potentiator activity at the other GPCR subtypes (panel of 16 GPCRs; full agonist CRCs): had no allosteric potentiator activity at any of the other GPCR subtypes tested
log P (log P): 3.65
antagonist activity at serotonin 2B receptor (serotonin 2B receptor): weak antagonist activity at serotonin 2B receptor
formulation into homogeneous dosing solution [2]: afforded homogeneous dosing solutions in multiple vehicles acceptable for in vivo studies
shift in the ACh CRC at M1 (M1 mAChR): No shift in the ACh CRC was observed
shift in the ACh CRC at M3 (M3 mAChR): No shift in the ACh CRC was observed
